The list is not random: actives were taken first. Their share in the collection is about 0.79%.
bIAP inh = intestinal alkaline phosphatase (bovine) inhibition; purified bovine IAP, CDP-star luminescence, 30 min; inhibition, % at 20 µM; 190,000 tested, under 10 active; AID 1019;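 active means over 50% inhibition of intestinal alkaline phosphatase at 20 µM in the single-dose screen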
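System: Purified bovine intestinal alkaline phosphatase (IAP) enzyme | Input: IAP diluted 1/65,000,000 in the well | Also added: CDP-star chemiluminescent phosphatase substrate, 30 µM final | Dosing: 20 µM single dose | Times: Enzyme reaction for 30 min at room temperature | Detection: Luminescence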
mIAP inh = blocks mouse intestinal alkaline phosphatase. purified mouse IAP, CDP-Star luminescence, 30 min. inhibition, % at 10 µM. actives 0.2% (n = 330,000);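 active means inhibition of at least 40% at 10 µM in the primary screen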
hIAP act = increases human intestinal alkaline phosphatase activity | P09923 | purified human IAP, CDP-Star luminescence, 30 min; hits give high values; 1 = vehicle-only enzyme, 0 = enzyme-free background | activation factor at 10 µM | actives 0.16% (n = 330,000);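 active means activation factor of the enzyme at least 2-fold when tested at 20 µM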
Target sequence (P09923 whole entry, looked up): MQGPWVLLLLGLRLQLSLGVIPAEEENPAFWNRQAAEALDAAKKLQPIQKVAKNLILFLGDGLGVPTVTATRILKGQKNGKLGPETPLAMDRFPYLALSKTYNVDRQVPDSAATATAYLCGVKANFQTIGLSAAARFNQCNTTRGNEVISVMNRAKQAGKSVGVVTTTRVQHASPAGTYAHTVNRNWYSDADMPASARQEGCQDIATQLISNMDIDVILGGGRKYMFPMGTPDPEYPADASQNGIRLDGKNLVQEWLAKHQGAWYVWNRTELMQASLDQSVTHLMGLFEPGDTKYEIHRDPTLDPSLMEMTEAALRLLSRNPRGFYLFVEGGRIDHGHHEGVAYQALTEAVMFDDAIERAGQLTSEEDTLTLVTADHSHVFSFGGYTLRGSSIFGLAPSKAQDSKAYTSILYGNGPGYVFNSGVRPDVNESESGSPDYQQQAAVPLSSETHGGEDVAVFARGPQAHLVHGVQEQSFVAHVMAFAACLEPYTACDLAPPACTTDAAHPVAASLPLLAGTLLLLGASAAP
hIAP inh = human IAP inhibition | purified IAP, CDP-Star luminescence, 30 min | inhibition, % at 10 µM | actives 0.12% (n = 330,000) | AID 2544;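 active means inhibition reaching a set limit with compound at 10 µM in the primary screen, cut at about 35% in these data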
bIAP act = increases bovine intestinal alkaline phosphatase activity | purified bovine IAP, CDP-star luminescence, 30 min; hits give high values; fold of DMSO-control signal, blank-subtracted | activation factor at 20 µM | actives 0.17% (n = 200,000) | AID 1016;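 active means activation factor of 2 or more at 20 µM, a signal rise over negative controls twice the positive control's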
mIAP activ = increases mouse intestinal alkaline phosphatase activity | activation factor at 10 µM | AID 2805 | actives 0.24% (n = 330,000) | muIAP, CDP-Star luminescence, 30 min; hits give high values; 1 = vehicle-only enzyme signal, 0 = enzyme-free wells;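 active means activation factor of at least 2 at 20 µM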
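Assay system: mouse IAP enzyme / Compound: DMSO-dissolved test compounds / Timing: 30 min, room temperature / Measured by: luminescence from enzymatic CDP-Star hydrolysis / Control set: DMSO-only wells, enzyme-free buffer wells as negative control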
hIAP act conf = human IAP activation confirmation; shares compounds with hIAP act; purified IAP, CDP-Star luminescence, 30 min; hits give low values; activation (%Activity, negative = activation), % at 8.3 µM; actives 10% (n = 880); AID 434926;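 active means at least twofold enzyme activation in any of six single-dose repeats, which the averaged readout prints as negative percent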
Numbers stand for hits; 0 = inactive; - = no result shown.

SMILES | bIAP inh | mIAP inh | hIAP act | hIAP inh | bIAP act | mIAP activ | hIAP act conf
Cc1ccccc1NC(=O)Cn1nc(C)n2cccc2c1=O | - | 0 | 0 | 0 | - | 0 | -
COc1ccc2c(c1OC)C(=O)N1C2SC[C@H]1C(=O)NC1CC1 (stereo not given in full) | - | 0 | 0 | 0 | - | 0 | -
COc1ccc(C(=O)NC(C)C2CC3CCC2C3)c(OC)c1 (stereo not given) | - | 0 | 0 | 0 | - | 0 | -
CCc1ccc(NC(=S)NC2CC3CCC(C2)N3Cc2ccco2)cc1 (stereo not given) | 0 | 0 | 0 | 0 | 0 | 0 | -
CCn1c(C)nc2cc(C(=O)NNC(=S)Nc3ccc(Cl)cc3Cl)ccc21 | 0 | 0 | 2.13 | 0 | 0 | 0 | 0
Cc1ccc2c(c1)c1c(n2CCc2ccc(C)nc2)CCN(C)C1 | - | 0 | 0 | 0 | - | 0 | -
C[C@@H]1O[C@@H](O[C@@H]2C(=O)c3c(O)cc(O)cc3O[C@H]2c2ccc(O)c(O)c2)[C@H](O)[C@H](O)[C@H]1O | - | 0 | 0 | 35.4 | - | 0 | 0
Cc1ccccc1NC(=S)N1CCN(c2ccccc2)CC1 | - | 0 | 0 | 0 | - | 0 | -
COc1ccc(CNS(=O)(=O)c2cccc(S(=O)(=O)N3CCOCC3)c2)cc1 | 0 | 0 | 0 | 35.5 | 0 | 0 | 0
COc1ccc(CNC(=O)c2cc(-c3cc(C)ccc3O)n[nH]2)cc1 | - | 0 | 2.38 | 0 | - | 0 | 0
Cc1ccc(NC(=O)CCCN2C(=O)/C(=C/C=C/c3ccccc3)SC2=S)cc1 | 0 | 0 | 0 | 0 | 0 | 0 | -
CC1=Nc2ccccc2N=C(NC(=O)CSC(=S)N2CCN(C)CC2)C1c1ccccc1 (stereo not given) | - | 0 | 2.43 | 0 | - | 0 | 0
COc1cc2c(cc1OC)C1=C(C#N)CC/C(=N\S(=O)(=O)c3ccccc3)N1CC2 | 0 | 0 | 0 | 0 | 0 | 0 | -
O=C(NNc1ccc([N+](=O)[O-])cc1[N+](=O)[O-])c1ccco1 | - | 0 | 0 | 36.0 | - | 0 | 0
CC(=Nc1ccc(O)cc1)c1sc2ccccc2c1O | 0 | 0 | 0 | 0 | 0 | 0 | -
Cc1cc(C(=O)Nc2ccon2)ccc1[N+](=O)[O-] | - | 0 | 0 | 0 | - | 0 | -
Cc1ccc2cc(C(c3nnnn3Cc3ccccc3)N3CCc4ccccc43)c(=O)[nH]c2c1 (stereo not given) | 0 | 0 | 0 | 0 | 0 | 0 | -
CCOC(=O)c1ccc(NC(=O)c2nc[nH]c2C(=O)NCCCCNC(=O)c2[nH]cnc2C(=O)Nc2ccc(C(=O)OCC)cc2)cc1 | - | 0 | 0 | 0 | - | 0 | -
COc1ccc(NC(=O)c2cc(-c3ccc(C)cc3O)n[nH]2)c(OC)c1 | - | 0 | 2.06 | 0 | - | 0 | 0
COC(=O)c1ccc(N2NC(=O)/C(=C/c3cc(OC)c(O)c(OC)c3)C2=O)cc1 | - | 0 | 0 | 37.3 | - | 0 | 0
CN(C)c1ccc(N=Nc2ccccc2Br)cc1 | - | 0 | 0 | 42.0 | - | 0 | -103.6
COc1cc([C@@H]2c3cc4c(cc3[C@@H](O[C@@H]3O[C@@H]5CO[C@@H](C)O[C@H]5[C@H](O)[C@H]3O)[C@H]3COC(=O)[C@H]23)OCO4)cc(OC)c1O | - | 0 | 0 | 0 | - | 0 | -
COc1cc(OC)cc(-c2nnc(Nc3nc4c(F)cccc4s3)o2)c1 | 0 | 0 | 2.03 | 0 | 0 | 0 | 0
O=C(NCCCN1CCOCC1)c1onc(CSc2ccccn2)c1C(=O)NCCCN1CCOCC1 | - | 0 | 0 | 0 | - | 0 | -
CCCCn1c(-c2sccc2C)n[nH]c1=S | 0 | 0 | 0 | 0 | 0 | 0 | -
SMILES | bIAP inh | mIAP inh | hIAP act | hIAP inh | bIAP act | mIAP activ | hIAP act conf
Cc1nc(CN2CCCCC2)cc(=O)[nH]1 | 0 | 0 | 0 | 0 | 0 | 0 | -
COc1cc(Cl)ccc1OCc1cc(C(=O)N2C[C@]3(C)C[C@H]2CC(C)(C)C3)no1 | - | 0 | 0 | 0 | - | 0 | -
CC1CN(C(=O)/C(=C/c2ccco2)NC(=O)c2ccccc2)CC(C)O1 (stereo not given) | - | 0 | 0 | 0 | - | 0 | -
C[n+]1c(/C=C/c2ccc(O)cc2)ccc2ccccc21 | - | 0 | 0 | 44.5 | - | 0 | 0
CCOc1ccccc1-c1nnc(SCC(=O)NC2CC2)n1CC | - | 0 | 0 | 0 | - | 0 | -
Cc1ccc(C)c(NCC(=O)NNC(=S)Nc2ccccc2)c1 | 0 | 0 | 2.03 | 0 | 0 | 0 | 0
COc1ccc(CCNC(=O)c2cc(-c3ccc(C)c(C)c3O)n[nH]2)cc1OC | 0 | 0 | 0 | 0 | 0 | 0 | -
COc1cc(OC)cc(C(=O)NNC(=O)C(=O)Nc2cc(OC)c(Cl)cc2OC)c1 | - | 0 | 0 | 38.6 | - | 0 | 0
O=C(COc1ccccc1Cl)N1CCN(c2ccc([N+](=O)[O-])c(N3CCCCC3)c2)CC1 | 0 | 0 | 2.06 | 0 | 0 | 0 | -60.9
CCc1c(C(=O)NNC(=S)NCCc2ccccc2)csc1C | 0 | 0 | 2.13 | 0 | 0 | 0 | 0
COc1cc(CN2CCCC(C(=O)c3ccc4c5c(cccc35)CC4)C2)cc(OC)c1O (stereo not given) | 0 | 0 | 0 | 0 | 0 | 0 | -
Cc1cc(C(=O)Nc2ccccc2Cl)c2ccccc2n1 | - | 0 | 0 | 38.1 | - | 0 | 0
CSc1ncc(C(=O)Nc2cccc(C)c2C)c(C)n1 | - | 0 | 0 | 0 | - | 0 | -
CCn1cnc2sc(C(=O)O)c(C)c2c1=O | 0 | 0 | 3.9 | 0 | 0 | 0 | 0
Cc1ccc(S(=O)(=O)N2CCN(C(=O)CCn3cncn3)CC2)cc1 | - | 0 | 0 | 36.0 | - | 0 | 0
COC/C=C/C1=CC2=CC(=O)C(C)(OC(=O)c3cnc4ccccc4n3)C(=O)C2=CN1C1CCCC1 (stereo not given) | - | 0 | 0 | 0 | - | 0 | -
O=C(NCc1ccccn1)C(=O)Nc1nc(-c2ccccc2)cs1 | - | 0 | 2.17 | 0 | - | 0 | 0
CC(C)Oc1cccc(C(=O)Nc2ncn[nH]2)c1 | - | 0 | 2.24 | 0 | - | 0 | 0
COc1ccc(C(=O)N=C2CCC(C#N)=C3c4cc(OC)c(OC)cc4CCN23)cc1 | 0 | 0 | 2.06 | 0 | 0 | 0 | 0
O=C(NCc1ccc2c(c1)OCO2)c1cc(-c2cc(Cl)ccc2O)n[nH]1 | - | 0 | 2.08 | 0 | - | 0 | 0
O=C(Nc1nccs1)c1nc[nH]c1C(=O)NCc1ccccc1 | - | 0 | 2.37 | 0 | - | 0 | 0
COCC(=O)N1CCC(Oc2ccc(C(=O)N3C[C@@H](C)O[C@@H](C)C3)cc2)CC1 | - | 0 | 0 | 0 | - | 0 | -
Cn1nc(C(=O)NNC(=O)c2ccc(Cl)c(S(N)(=O)=O)c2)c2ccccc2c1=O | - | 0 | 2.05 | 0 | - | 0 | 0
COc1ccc(CCNC(=O)c2cc(-c3cc(C)ccc3O)n[nH]2)cc1OC | 0 | 0 | 2.68 | 0 | 2 | 0 | 0
COc1ccc(CNC(=O)c2cc(-c3ccccc3O)n[nH]2)cc1 | 0 | 0 | 0 | 0 | 0 | 0 | -
Cc1ccc(S(=O)(=O)N(C)C)cc1NC(=O)Cn1c(CN2CCOCC2)nc2ccccc2c1=O | 0 | 0 | 0 | 0 | 0 | 0 | -
Cc1ccc(N/C=C/C(=O)c2ccco2)c(O)c1 | - | 0 | 2.16 | 0 | - | 0 | 0
Cc1cc([N+](=O)[O-])nn1CC(=O)NNC(=S)Nc1ccc(F)cc1 | 0 | 0 | 2.11 | 0 | 0 | 0 | 0
